PKA-R2B activ: activators of PKA-R2B holoenzyme, primary screen, biochemical, fluorescence polarization, Cy5-IP20, human; PKA-R2B holoenzyme dissociation; R2B truncated from residue 108, S112A mutant; 0% DMSO only, 100% 113 µM cGMP; AID 504700, 2011; activation, % at 11.4 µM; hit rate 0.079% among 340,000;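 active means activation above a cutoff set at the mean over all compounds plus 3 SD, cut at about 18% in these data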;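 further: higher means more holoenzyme dissociation and a rise in polarization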
Rin1 Abl inh: inhibitors of Rin1-Abl protein binding, primary screen, biochemical, TR-FRET | Tyrosine-protein kinase ABL1 (Homo sapiens) + Ras and Rab interactor 1 (Homo sapiens), … | inhibition, % at 7.35 µM | hit rate 0.4% among 360,000 | AID 588664, 2011; in the data active means inhibition above about 5%, passing the limit was not always enough
PKA-R1A activ: activators of PKA-R1A holoenzyme, primary screen, biochemical, fluorescence polarization, Cy5-IP20, bovine R1A, mouse PKAc; cAMP-dependent protein kinase type I-alpha regulatory subunit (Bos taurus) + …; PKA-R1A dissociation; scaled: DMSO 0%, 113 µM cGMP 100%; activation, % at 11.4 µM; hit rate 0.083% among 340,000; AID 504707, 2011;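 active means percent activation above the mean of all tested compounds plus 3 SD, cut at about 19% in these data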;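 further: higher means more PKAc released from R1A so a rise in polarization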
UCH37 DUB inh: inhibitors of human UCH37 deubiquitinase, primary screen, biochemical, Ub-AMC cleavage, fluorescence | purified proteasome/UCH37 | inhibition, % (no concentration beside the values) | hit rate 0.33% among 330,000 | AID 588478, 2011;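 active means mean inhibition over replicate wells above about 20%, limit read from the data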
Target sequence (Q9Y5K5 whole entry, looked up): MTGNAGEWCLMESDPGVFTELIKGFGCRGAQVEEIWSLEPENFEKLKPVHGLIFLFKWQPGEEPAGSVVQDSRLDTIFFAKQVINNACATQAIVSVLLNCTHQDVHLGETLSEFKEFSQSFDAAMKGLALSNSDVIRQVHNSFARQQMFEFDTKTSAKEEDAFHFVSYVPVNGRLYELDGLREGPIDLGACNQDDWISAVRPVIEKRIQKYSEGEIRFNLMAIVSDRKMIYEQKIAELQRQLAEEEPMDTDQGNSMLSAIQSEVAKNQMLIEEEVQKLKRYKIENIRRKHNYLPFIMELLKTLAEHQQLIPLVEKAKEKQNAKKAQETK
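Material: Human UCH37 enzyme supplied as purified proteasome complex | Schedule: 30 min compound-proteasome preincubation then 25 min substrate reaction, room temperature | Detection: AMC fluorescence from Ub-AMC cleavage, excitation 355 nm, emission 460 nm | Benchmarks: Wells without proteasome as full block, compound-free enzyme plus substrate as uninhibited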
Rin1 Abl conf: Rin1-Abl binding inhibitor retest, confirmation, biochemical, TR-FRET. hit rate 49% among 1,300. inhibition, % at 7.35 µM. shares compounds with Rin1 Abl inh. purified proteins
GFP quench-1: GFP fluorescence inhibitors and quenchers, artefact control for Rin1-Abl interaction inhibitor project, biochemical; AID 602125, 2011; inhibitors/quenchers counterscreen; hit rate 8.5% among 1,300; inhibition, % at 6.75 µM; shares compounds with Rin1 Abl inh;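 further: ABL1-eGFP fusion protein alone without its partner RIN1-SBP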
GFP quench dose: GFP fluorescence inhibitors and quenchers, dose response, artefact control for Rin1-Abl interaction inhibitor project, biochemical | 230 tested, under 10 active | shares compounds with Rin1 Abl inh | IC50, µM | GFP fluorescence interference/quenching counterscreen; call rule not given here;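 further: ABL1-eGFP fusion protein alone without its RIN1 binding partner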
GFP quench-2: GFP fluorescence inhibitors and quenchers, late-stage follow-up, artefact control for Rin1-Abl interaction inhibitor project, biochemical, dose response. GFP fluorescence quenching counterscreen. IC50, µM. shares compounds with Rin1 Abl inh. 25 tested, under 10 active. AID 602397, 2012; call rule not given here
Hits are given with their value; i = inactive; nt = not tested or not shown. Most compounds without a hit are left out; they make up all but 0.79% or so of the library. Unless noted, no stated cut-off is given here; in the data, active means inhibition above about 6.5%; inactive means the rest.

SMILES | PKA-R2B activ | Rin1 Abl inh | PKA-R1A activ | UCH37 DUB inh | Rin1 Abl conf | GFP quench-1 | others
Cc1ccc(Cl)cc1N1C(=O)CC(C)(C)CC1=O | i | 7.2 | i | i | i | i
COc1ccc(-n2c(Cn3c(=O)sc4ccccc43)nnc2SCC(=O)N2CCOCC2)cc1 | i | 6.5 | i | i | i | i
CCc1ccc(C(=O)Cc2cc3cccc(OC)c3oc2=O)cc1 | i | 8.5 | i | i | i | i
NNC(=O)c1cc(O)c(O)c(O)c1 | i | 34 | i | i | 51 | 7.1
CN(C(=O)CSc1ncc(C(F)(F)F)cc1Cl)c1c(N)n(Cc2ccccc2)c(=O)[nH]c1=O | i | i | i | i | nt | nt
Cc1cc(-c2nn(C)c(=O)c3ccccc23)cc(C)c1O | i | i | i | i | nt | nt
COC(=O)c1sccc1-n1cc(C#N)c(=O)n(C)c1=O | i | i | i | i | nt | nt
CCOc1ccc(OCC)c(NC(=O)Cn2cccc2)c1 | i | i | i | i | nt | nt
CC(=O)NC(c1ccc(C)cc1)c1cc([N+](=O)[O-])c2cccnc2c1O (stereo not given) | i | i | i | i | nt | nt
CCOC(=O)CCCCCC(=O)Nc1ccc2c(c1)C(=O)N([C@H](C)CO)C[C@H](C)[C@@H](CN(C)C(=O)Nc1ccc(OC)cc1)O2 | i | 16 | i | i | 13 | i
O=C(N/N=C/c1cccnc1)c1cc(O)c(O)c(O)c1 | i | 62 | i | nt | 74 | 21
CSc1ccccc1OCc1cc(C(=O)N2CCNC(=O)C2)no1 | i | 48 | i | i | 40 | i | GFP quench dose=i;GFP quench-2=i
CC(=O)NC(c1ccc(N(C)C)cc1)c1cc(Cl)c2cccnc2c1O (stereo not given) | i | 6.6 | i | nt | 6.9 | i
Cc1cccc(C)c1OCc1cc(C(=O)N2CCNC(=O)C2)no1 | i | i | i | i | nt | nt
Cc1cccc(NC(=O)COC(=O)CN2C(=O)C3CCCCC3C2=O)c1C (stereo not given) | i | i | i | nt | nt | nt
COc1ccc(NC(=O)N2CCCC(C(=O)Nc3cccc(C)c3C)C2)cc1 (stereo not given) | i | i | i | i | nt | nt
COc1cc(C(=O)OCC(=O)Nc2ccc(S(=O)(=O)N3CCCC3)cc2)cc(OC)c1OC | i | 18.0 | i | i | 29.5 | i | GFP quench dose=i
C/C(C=NNC(=O)c1ccccc1F)=C\c1ccccc1 | nt | nt | nt | i | nt | nt
CCc1cccc(NC(=O)c2sc3nc4n(c(=O)c3c2C)CCC4)c1 | i | 10 | i | i | i | i
CC1(C)CC(=O)N(c2ccc(Cl)c(Cl)c2)C(=O)C1 | i | i | i | i | nt | nt
C[C@H](CO)N1C[C@H](C)[C@@H](CN(C)Cc2ccncc2)Oc2c(NC(=O)c3ccncc3)cccc2C1=O | i | 9.3 | i | i | 9.5 | i
COc1ccc(CC(=O)N2N=C(c3ccncc3)CC2(O)C(F)(F)F)cc1 (stereo not given) | i | i | i | i | nt | nt
O=C(CSc1nnc(Cn2c(=O)sc3ccccc32)n1-c1ccccc1)N1CCCC1 | i | i | i | i | nt | nt
CCOc1ccc2nc(N(CCN(C)C)C(=O)c3cc4ccccc4cc3OC)sc2c1 | i | 16.9 | i | i | 16.9 | i | GFP quench dose=i
C[C@H](CO)N1C[C@H](C)[C@@H](CN(C)Cc2ccc(-c3ccccc3)cc2)Oc2c(NS(=O)(=O)c3cccs3)cccc2C1=O | i | 16 | i | nt | 16 | i
SMILES | PKA-R2B activ | Rin1 Abl inh | PKA-R1A activ | UCH37 DUB inh | Rin1 Abl conf | GFP quench-1 | others
COc1ccc([N+](=O)[O-])cc1NC(=O)c1ccccc1SC | i | i | i | i | nt | nt
O=c1[nH]c(Nc2ccccc2)cc2ccccc12 | i | 5.6 | i | i | i | i
O=C(c1ccco1)N1CCc2[nH]nc(-c3ccc(Cl)cc3)c2C1 | i | 16 | i | i | i | i
CC1(c2nnc(-c3ccncc3)o2)CC(c2ccccc2)=NO1 (stereo not given) | i | 18.8 | i | nt | 24.0 | i
CCN(CC)c1ncnc2c1ncn2[C@H]1CN(Cc2ccncc2)C[C@@H](CO)O1 | nt | 7.7 | nt | nt | i | i
COc1cccc(C2(O)CCN(C(=O)c3cccs3)CC2)c1 | i | 6.7 | i | i | i | i
O=C(CNC(=O)c1cccc(Br)c1)N/N=C/c1ccc2c(c1)OCO2 | i | i | i | nt | nt | nt
CN(C)CC1CCCCC1OC(=O)c1ccc(Cl)cc1 (stereo not given) | i | i | i | i | nt | nt
Cc1nc2ccc(NC(=O)c3ccco3)cc2s1 | i | i | i | i | nt | nt
Cc1cc(C)cc(NC(=O)c2sc3nc4n(c(=O)c3c2C)CCC4)c1 | i | i | i | i | nt | nt
C[C@H](CO)N1C[C@H](C)[C@@H](CN(C)S(=O)(=O)c2ccc(F)cc2)Oc2ccc(NC(=O)C3CC3)cc2C1=O | i | 14 | i | i | 14 | i
CC1CCN(S(=O)(=O)c2ccc3c(ccn3CCC(=O)NC(C)C)c2)CC1 | i | i | i | i | nt | nt
CCCc1cc(=O)oc2c(C)c(OCC(=O)N3CCC(C(N)=O)CC3)ccc12 | i | i | i | i | nt | nt
COCCNC(=O)c1cc2c3ccccc3n(C)c2s1 | i | 31.2 | i | i | 22.1 | i | GFP quench dose=i
CCCCCn1c(CN2CCN(C)CC2)nc2c1c(=O)n(C)c(=O)n2C | i | i | i | i | nt | nt
O=C(O)c1ccccc1NS(=O)(=O)c1ccc(NN=Cc2ccc(O)c(O)c2)c([N+](=O)[O-])c1 | nt | nt | nt | i | nt | nt
COC(=O)Nc1nc(-c2ccc(F)cc2)c(C)s1 | i | 5.2 | i | i | i | i
C#CCOc1ccc(/C=C2/C(=O)N(c3cccc(C(=O)O)c3)N=C2C)cc1OC | i | 16 | i | nt | i | i
COCCC1CCCCN1C(=O)c1cc(COc2cccc(C(C)=O)c2)on1 (stereo not given) | i | i | i | i | nt | nt
CCCC(=O)Nc1nnc(SCC(=O)N2C(C)CCCC2C)s1 (stereo not given) | i | i | i | i | nt | nt
CC(=O)c1c(C)[nH]c(C(=O)Nc2ccccc2N2CCOCC2)c1C | i | 4.7 | i | i | i | i
Cc1cccc(OCCn2c(=O)oc3ccc(C)cc32)c1 | i | 5.8 | i | i | i | i
COc1cc(=O)[nH]c(SCC(=O)Nc2ccc3ccccc3c2)n1 | i | 12.7 | i | nt | i | i
Oc1ccc(/C=N/NC(=S)Nc2cccnc2)c(O)c1O | i | 31 | i | nt | 19 | 15
